Assay results reported in ChEMBL document CHEMBL4152196, “Design, synthesis and biological evaluation of novel trimethylangelicin analogues targeting nuclear factor kB (NF-kB)” (Eur J Med Chem, 2018).
Calls of active or inactive are those of the source. No cut-off for these calls is given here.

Tests used:
Salmonella typhimurium [1] = test: Genotoxicity in Salmonella typhimurium TA1535 assessed as revertant colonies at 5 uL/plate in presence of Sprague-Dawley rat S9 metabolic activation after 72 hrs by Ames test (reference value: 1); assay type: toxicity, organism-based; conditions: salmonella enterica subsp. enterica serovar typhimurium
Salmonella typhimurium [2] = test: Genotoxicity in Salmonella typhimurium TA97A assessed as revertant colonies at 50 uL/plate in absence of Sprague-Dawley rat S9 metabolic activation after 72 hrs by Ames test (reference value: 1); assay type: toxicity, organism-based; conditions: salmonella enterica subsp. enterica serovar typhimurium
Salmonella typhimurium [3] = test: Genotoxicity in Salmonella typhimurium TA97A assessed as revertant colonies at 50 uL/plate in presence of Sprague-Dawley rat S9 metabolic activation after 72 hrs by Ames test (reference value: 1); assay type: toxicity, organism-based; conditions: salmonella enterica subsp. enterica serovar typhimurium
Salmonella typhimurium [4] = test: Genotoxicity in Salmonella typhimurium TA97A assessed as revertant colonies at 1 uL/plate in presence of Sprague-Dawley rat S9 metabolic activation after 72 hrs by Ames test (reference value: 1); assay type: toxicity, organism-based; conditions: salmonella enterica subsp. enterica serovar typhimurium
Salmonella typhimurium [5] = test: Genotoxicity in Salmonella typhimurium TA100 assessed as revertant colonies at 5 uL/plate in presence of Sprague-Dawley rat S9 metabolic activation after 72 hrs by Ames test (reference value: 1); assay type: toxicity, organism-based; conditions: salmonella enterica subsp. enterica serovar typhimurium
Salmonella typhimurium [6] = test: Genotoxicity in Salmonella typhimurium TA98 assessed as revertant colonies at 1 uL/plate in absence of Sprague-Dawley rat S9 metabolic activation after 72 hrs by Ames test (reference value: 1); assay type: toxicity, organism-based; conditions: salmonella enterica subsp. enterica serovar typhimurium
K562 = test: Cytotoxicity against human K562 cells after 2 days by cell counting analysis; assay type: cell-based; conditions: k562, 48 h
Salmonella typhimurium [7] = test: Genotoxicity in Salmonella typhimurium TA98 assessed as revertant colonies at 5 uL/plate in presence of Sprague-Dawley rat S9 metabolic activation after 72 hrs by Ames test (reference value: 1); assay type: toxicity, organism-based; conditions: salmonella enterica subsp. enterica serovar typhimurium
Salmonella typhimurium [8] = test: Genotoxicity in Salmonella typhimurium TA98 assessed as revertant colonies at 5 uL/plate in absence of Sprague-Dawley rat S9 metabolic activation after 72 hrs by Ames test (reference value: 1); assay type: toxicity, organism-based; conditions: salmonella enterica subsp. enterica serovar typhimurium
Salmonella typhimurium [9] = test: Genotoxicity in Salmonella typhimurium TA1535 assessed as revertant colonies at 100 uL/plate in absence of Sprague-Dawley rat S9 metabolic activation after 72 hrs by Ames test (reference value: 1); assay type: toxicity, organism-based; conditions: salmonella enterica subsp. enterica serovar typhimurium
Salmonella typhimurium [10] = test: Genotoxicity in Salmonella typhimurium TA1535 assessed as revertant colonies at 100 uL/plate in presence of Sprague-Dawley rat S9 metabolic activation after 72 hrs by Ames test (reference value: 1); assay type: toxicity, organism-based; conditions: salmonella enterica subsp. enterica serovar typhimurium
Salmonella typhimurium [11] = test: Genotoxicity in Salmonella typhimurium TA98 assessed as revertant colonies at 50 uL/plate in presence of Sprague-Dawley rat S9 metabolic activation after 72 hrs by Ames test (reference value: 1); assay type: toxicity, organism-based; conditions: salmonella enterica subsp. enterica serovar typhimurium
Salmonella typhimurium [12] = test: Genotoxicity in Salmonella typhimurium TA97A assessed as revertant colonies at 100 uL/plate in presence of Sprague-Dawley rat S9 metabolic activation after 72 hrs by Ames test (reference value: 1); assay type: toxicity, organism-based; conditions: salmonella enterica subsp. enterica serovar typhimurium
Salmon testes DNA = test: Binding affinity to salmon testes DNA assessed as DNA intercalation by linear flow dichroism analysis; conditions: Salmonidae
Salmonella typhimurium [13] = test: Genotoxicity in Salmonella typhimurium TA98 assessed as revertant colonies at 1 uL/plate in presence of Sprague-Dawley rat S9 metabolic activation after 72 hrs by Ames test (reference value: 1); assay type: toxicity, organism-based; conditions: salmonella enterica subsp. enterica serovar typhimurium
Salmonella typhimurium [14] = test: Genotoxicity in Salmonella typhimurium TA98 assessed as revertant colonies at 50 uL/plate in absence of Sprague-Dawley rat S9 metabolic activation after 72 hrs by Ames test (reference value: 1); assay type: toxicity, organism-based; conditions: salmonella enterica subsp. enterica serovar typhimurium
IB3-1 [15] = test: Inhibition of TNF-alpha induced IL-17 production in human IB3-1 cells at 1 uM preincubated for 5 hrs followed by TNF-alpha stimulation and measured after 24 hrs relative to control; assay type: functional
Method in brief: (§1)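 IB3-1 cells (CF patient, ΔF508/W1282X, adeno12/SV40-immortalized) grown in LHC-8 with 5% FBS, no gentamycin, 37°C/5% CO₂; 60% confluent monolayers seeded, compound added after 24 h, 5 h before 80 ng/ml TNF-α, then 24 h further incubation. Cytokines in supernatants measured by Bioplex 27-plex Luminex bead assay: beads, detection antibody, streptavidin–phycoerythrin, 30/30/10 min at room temperature.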

Salmonella typhimurium [16] = test: Genotoxicity in Salmonella typhimurium TA1535 assessed as revertant colonies at 5 uL/plate in absence of Sprague-Dawley rat S9 metabolic activation after 72 hrs by Ames test (reference value: 1); assay type: toxicity, organism-based; conditions: salmonella enterica subsp. enterica serovar typhimurium
Homo sapiens = species: Homo sapiens; test: Inhibition of NF-kappaB (unknown origin) assessed as decrease in NF-kappaB/DNA interaction at 12.5 to 100 uM using 32P-labeled target NF-kappaB double-stranded oligonucleotide after 30 mins by EMSA
Method in brief: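 Purified NF-κB p50 (0.1 µl/20 µl, 50 gsu) was combined with 0.25 ng of ³²P-labeled double-stranded NF-κB consensus oligonucleotide. Bound 30 min at room temperature, then run on 6% polyacrylamide in 0.25× TBE at 200 V. IC₅₀ is 50% inhibition of the complex.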

IB3-1 [17] = test: Inhibition of TNF-alpha induced PDGF-B chain production in human IB3-1 cells at 1 uM preincubated for 5 hrs followed by TNF-alpha stimulation and measured after 24 hrs relative to control; assay type: functional; method in brief: as §1
Salmonella typhimurium [18] = test: Genotoxicity in Salmonella typhimurium TA100 assessed as revertant colonies at 1 uL/plate in absence of Sprague-Dawley rat S9 metabolic activation after 72 hrs by Ames test (reference value: 1); assay type: toxicity, organism-based; conditions: salmonella enterica subsp. enterica serovar typhimurium
Salmonella typhimurium [19] = test: Genotoxicity in Salmonella typhimurium TA100 assessed as revertant colonies at 100 uL/plate in presence of Sprague-Dawley rat S9 metabolic activation after 72 hrs by Ames test (reference value: 1); assay type: toxicity, organism-based; conditions: salmonella enterica subsp. enterica serovar typhimurium
Salmonella typhimurium [20] = test: Genotoxicity in Salmonella typhimurium TA100 assessed as revertant colonies at 10 uL/plate in presence of Sprague-Dawley rat S9 metabolic activation after 72 hrs by Ames test (reference value: 1); assay type: toxicity, organism-based; conditions: salmonella enterica subsp. enterica serovar typhimurium
Salmonella typhimurium [21] = test: Genotoxicity in Salmonella typhimurium TA97A assessed as revertant colonies at 1 uL/plate in absence of Sprague-Dawley rat S9 metabolic activation after 72 hrs by Ames test (reference value: 1); assay type: toxicity, organism-based; conditions: salmonella enterica subsp. enterica serovar typhimurium
Salmonella typhimurium [22] = test: Genotoxicity in Salmonella typhimurium TA97A assessed as revertant colonies at 5 uL/plate in absence of Sprague-Dawley rat S9 metabolic activation after 72 hrs by Ames test (reference value: 1); assay type: toxicity, organism-based; conditions: salmonella enterica subsp. enterica serovar typhimurium
IB3-1 [23] = test: Antiproliferative activity against human IB3-1 cells after 2 days by cell counting analysis; assay type: cell-based; conditions: IB3-1, 48 h
Method in brief: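 IB3-1 cells from a CF patient (ΔF508/W1282X), immortalized with adeno12/SV40, grown in LHC-8 with 5% FBS and no gentamycin at 37°C/5% CO₂. Treated at 12.5, 25, 50, 100, 200 and 800 µM. Cells counted by Coulter counter after 2 days, with untreated cells in log phase. IC₅₀ is the concentration giving 50% inhibition of cell growth.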

CCc1cc2c(C(C)C)cc(=O)oc2c2c(C)coc12
T/C (Salmonella typhimurium [1]): 0.9
T/C (Salmonella typhimurium [2]): 1.1
T/C (Salmonella typhimurium [3]): 1.2
T/C (Salmonella typhimurium [4]): 1
T/C (Salmonella typhimurium [5]): 1.1
T/C (Salmonella typhimurium [6]): 1.1
Activity (K562): Non-Toxic
T/C (Salmonella typhimurium [7]): 0.6
T/C (Salmonella typhimurium [8]): 1.2
T/C (Salmonella typhimurium [9]): 0.9
T/C (Salmonella typhimurium [10]): 0.8
T/C (Salmonella typhimurium [11]): 0.7
T/C (Salmonella typhimurium [12]): 1
Activity (Salmon testes DNA): inactive
T/C (Salmonella typhimurium [13]): 0.8
T/C (Salmonella typhimurium [14]): 1.2
inhibition at 1 µM (IB3-1 [15]): > 20%
T/C (Salmonella typhimurium [16]): 1.1
inhibition (Homo sapiens): Active
inhibition at 1 µM (IB3-1 [17]): > 20%
T/C (Salmonella typhimurium [18]): 0.8
T/C (Salmonella typhimurium [19]): 1.5
T/C (Salmonella typhimurium [20]): 1
T/C (Salmonella typhimurium [21]): 1.1
T/C (Salmonella typhimurium [22]): 0.9
IC50 (IB3-1 [23]): > 200 µM
